This passage reports IC50, ED25 and ED50 results from ChEMBL document CHEMBL1125845, “Indazolinones, a new series of redox-active 5-lipoxygenase inhibitors with built-in selectivity and oral activity” (J Med Chem, 1991).

Structures are written as SMILES. pIC50: −log10 of the molar value. A value given as a limit tells only on which side of the number the result lay.

The target of assay [1] is T1, Polyunsaturated fatty acid 5-lipoxygenase (Rattus norvegicus, UniProt P12527).
T1 sequence (P12527 whole entry): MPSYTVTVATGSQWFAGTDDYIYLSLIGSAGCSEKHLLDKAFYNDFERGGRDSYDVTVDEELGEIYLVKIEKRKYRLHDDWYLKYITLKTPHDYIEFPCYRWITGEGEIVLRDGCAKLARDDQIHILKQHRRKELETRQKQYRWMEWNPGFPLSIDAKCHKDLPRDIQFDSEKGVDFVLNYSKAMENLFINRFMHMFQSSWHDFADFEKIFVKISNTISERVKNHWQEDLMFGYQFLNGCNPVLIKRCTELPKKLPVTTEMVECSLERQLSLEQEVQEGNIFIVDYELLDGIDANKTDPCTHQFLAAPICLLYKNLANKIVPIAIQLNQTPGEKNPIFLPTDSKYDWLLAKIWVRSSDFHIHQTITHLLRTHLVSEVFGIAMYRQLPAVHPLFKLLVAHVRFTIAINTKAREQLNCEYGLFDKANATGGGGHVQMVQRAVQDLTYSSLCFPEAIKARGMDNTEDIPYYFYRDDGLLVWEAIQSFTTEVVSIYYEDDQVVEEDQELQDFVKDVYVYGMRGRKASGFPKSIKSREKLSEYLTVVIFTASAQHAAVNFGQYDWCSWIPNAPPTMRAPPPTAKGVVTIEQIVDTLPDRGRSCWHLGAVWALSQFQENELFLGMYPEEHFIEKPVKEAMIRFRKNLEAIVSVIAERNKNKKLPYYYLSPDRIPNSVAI
Put plainly: In vitro inhibition of LTB4 production was measured in rat blood. Format: functional. In a few lines:
(§1)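 Pooled heparinized blood from male Alderley Park Wistar rats (vena cava) held on ice; preincubated with compound in DMSO (1% final) 15 min at 37 °C, then A23187 (20 µg/mL) added for a further 15 min; stopped with cocktail of indomethacin, EGTA and azide; plasma LTB4 and PGE2 by radioimmunoassay. IC50 by nonlinear regression from two experiments.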

Assay [2] deals with T2, Cyclooxygenase (Rattus norvegicus, UniProt P35355+Q63921).
T2 sequence (P35355 whole entry): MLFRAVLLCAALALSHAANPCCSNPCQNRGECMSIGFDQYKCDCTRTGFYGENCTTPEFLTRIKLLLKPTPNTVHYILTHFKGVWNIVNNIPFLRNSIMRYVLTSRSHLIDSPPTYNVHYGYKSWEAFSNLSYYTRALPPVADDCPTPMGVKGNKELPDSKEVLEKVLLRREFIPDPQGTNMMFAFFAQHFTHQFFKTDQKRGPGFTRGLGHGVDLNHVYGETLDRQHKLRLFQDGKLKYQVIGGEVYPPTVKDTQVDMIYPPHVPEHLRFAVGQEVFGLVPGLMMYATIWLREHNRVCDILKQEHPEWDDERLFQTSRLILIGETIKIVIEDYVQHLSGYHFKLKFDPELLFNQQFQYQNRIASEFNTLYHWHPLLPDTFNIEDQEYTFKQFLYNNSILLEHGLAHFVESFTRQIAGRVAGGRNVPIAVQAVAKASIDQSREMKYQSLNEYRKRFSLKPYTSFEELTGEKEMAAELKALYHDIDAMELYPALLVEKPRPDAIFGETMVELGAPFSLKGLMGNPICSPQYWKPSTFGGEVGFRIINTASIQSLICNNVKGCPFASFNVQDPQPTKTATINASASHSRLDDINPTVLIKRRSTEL
T2 sequence (Q63921 whole entry): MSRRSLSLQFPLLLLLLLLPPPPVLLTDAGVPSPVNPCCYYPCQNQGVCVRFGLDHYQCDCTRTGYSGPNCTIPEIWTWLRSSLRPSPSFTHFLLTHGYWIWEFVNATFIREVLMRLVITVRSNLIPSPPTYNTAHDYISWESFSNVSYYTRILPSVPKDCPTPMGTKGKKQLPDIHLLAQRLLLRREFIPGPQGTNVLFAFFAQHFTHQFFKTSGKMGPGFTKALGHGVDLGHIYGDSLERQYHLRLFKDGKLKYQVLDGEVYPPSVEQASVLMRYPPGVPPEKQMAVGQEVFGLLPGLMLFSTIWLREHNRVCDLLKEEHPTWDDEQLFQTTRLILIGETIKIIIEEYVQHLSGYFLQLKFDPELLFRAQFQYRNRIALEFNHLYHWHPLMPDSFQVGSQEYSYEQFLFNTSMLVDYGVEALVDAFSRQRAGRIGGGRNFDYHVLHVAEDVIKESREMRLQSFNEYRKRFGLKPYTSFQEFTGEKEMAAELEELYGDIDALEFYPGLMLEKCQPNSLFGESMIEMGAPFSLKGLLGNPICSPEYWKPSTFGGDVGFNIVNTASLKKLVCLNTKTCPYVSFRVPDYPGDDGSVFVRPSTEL
The experiment in a line: In vitro inhibition of PGE-2 production was measured in rat blood. In kind it is functional.

For a further assay, the species on record is Canis familiaris. The experiment in a line: In vitro test for the induction of the production of methemoglobin (MHb) in dog blood. In kind it is functional, Canis lupus familiaris. The method, boiled down: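 Pooled heparinized dog blood (leg vein) incubated with compound for 2 h at 37 °C; methemoglobin quantified by cooximeter.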
The target in assay [3] is T2, Cyclooxygenase. Put plainly: In vitro inhibition of PGE-2 (PG) production in rat blood; 3-30. In kind it is functional. The method, boiled down:
as §1

Assay [4] has as its target Polyunsaturated fatty acid 5-lipoxygenase (Canis lupus familiaris). The experiment in a line: Ex vivo inhibition of LTB4 production was measured in dog blood.

Take `C[C@@H](c1cccc2ccccc12)n1[nH]c2ccccc2c1=O`: the pIC50 (as a rule, the IC50 on a negative log10 scale, so that one unit is a factor of ten) in assay [1] was 4.96. Further, the IC50 (as a rule, the concentration that inhibits the measured activity by half) at Cyclooxygenase [2] is 48 µM.
In the assay filed under Canis familiaris, `Cn1[nH]c2ccccc2c1=O` gave an ED25 of 10 µM. The molecule also came in with an IC50 at Cyclooxygenase [2] of 17 µM.
`O=c1c2ccccc2[nH]n1Cc1ccc(Cl)nc1` had a pIC50 in assay [1] of more than 6.00. Further, the IC50 on Cyclooxygenase [3] is 3 µM. Moreover, the ED50 (commonly the dose that gives a 50% effect, or the effect in half of the subjects) in assay [4] was found to be 15 mg/kg.
Turning to `Cc1ncccc1Cn1[nH]c2ccccc2c1=O`, the pIC50 in assay [1] was 5.59. In addition, at Cyclooxygenase [2], the IC50 amounted to 58 µM. For the same molecule, in assay [4], the ED50 was 10 mg/kg.
`O=c1c2ccccc2[nH]n1Cc1c[nH]c2ccccc12` returned an IC50 at Cyclooxygenase [2] of 94 µM.
Regarding `Cn1c(=O)c2ccccc2n1Cc1ccccc1`, in assay [1], the pIC50 was less than 4.52.
Molecule `O=c1c2ccccc2[nH]n1Cc1cccc2ccccc12` gave a pIC50 in assay [1] of 6.21. In addition, the IC50 at Cyclooxygenase [2] amounted to 100 µM. Also, in assay [4], the ED50 is more than 100 mg/kg.
`CCCCCNC(=O)c1cccc2[nH]n(Cc3cccnc3)c(=O)c12`: the ED25 in the assay listed under Canis familiaris is more than 250 µM.
Consider `O=c1c(O)c(-c2ccc(O)c(O)c2)oc2cc(O)cc(O)c12` [QUERCETIN], for which the IC50 on Cyclooxygenase [2] stood at 50 µM.
Molecule `COc1ccc(Cn2[nH]c3ccccc3c2=O)cn1` came in with an IC50 against Cyclooxygenase [3] of 3 µM.
`O=c1cc(-c2ccccc2)oc2cc(O)c(O)c(O)c12` [BAICALEIN]: on Cyclooxygenase [2], the IC50 came out at 50 µM.
For the molecule `O=c1[nH]n(Cc2ccccc2)c2ccccc12`, the pIC50 in assay [1] was 5.47. This molecule returned an IC50 on Cyclooxygenase [2] of 31 µM.
In turn, `Cn1[nH]c(=O)c2ccccc21` gave a pIC50 in assay [1] of 5.52. Also, the IC50 against Cyclooxygenase [2] was determined as 20 µM. Besides, the ED50 in assay [4] is more than 100 mg/kg.
For the molecule `Cc1ccc(Cn2[nH]c3ccccc3c2=O)cn1`, the pIC50 in assay [1] is 5.60. This molecule returned an IC50 on Cyclooxygenase [2] of 21 µM. In assay [4], the ED50 was found to be 10 mg/kg.
Turning to `O=c1[nH]n(-c2ccccc2)c2ccccc12`, in assay [1], the pIC50 was 4.52.
On to `O=c1c2ccccc2[nH]n1Cc1cccnc1Cl`, for which the pIC50 in assay [1] was 5.85. Moreover, the IC50 on Cyclooxygenase [2] turned out to be 12 µM. Also, in assay [4], the ED50 amounted to 5 mg/kg.
Consider `CCCCCNC(=O)c1cccc2n[nH]c(O)c12`, for which, in the assay filed under Canis familiaris, the ED25 was more than 250 µM.
Consider `C[C@H](c1cccc2ccccc12)n1[nH]c2ccccc2c1=O`, for which the pIC50 in assay [1] was 5.85. Besides, the IC50 on Cyclooxygenase [2] came out at 400 µM. The ED50 in assay [4] was more than 100 mg/kg.
Consider `O=c1c2ccccc2[nH]n1Cc1cccs1`, for which the IC50 at Cyclooxygenase [2] turned out to be 26 µM.
Consider `O=c1c2ccccc2[nH]n1-c1ccccc1`, for which, on Cyclooxygenase [2], the IC50 came to 2.7 µM.
`O=c1c2ccccc2[nH]n1CCCc1ccccc1` had a pIC50 in assay [1] of 6.27. In addition, the IC50 against Cyclooxygenase [2] was found to be 3.8 µM. For the same molecule, the ED50 in assay [4] was more than 100 mg/kg.
In turn, `O=c1c2ccccc2[nH]n1CCc1ccccc1` showed an IC50 on Cyclooxygenase [2] of 15 µM.
In the case of `O=c1c2ccccc2[nH]n1Cc1ccccn1`, the half-maximal inhibitory concentration (IC50) against Cyclooxygenase [2] turned out to be 67 µM.
`COc1nn(Cc2ccccc2)c2ccccc12` showed a pIC50 in assay [1] of less than 4.52.
On Cyclooxygenase [2], `O=c1c2ccccc2[nH]n1Cc1cncs1` returned a 50% inhibitory concentration (IC50) of more than 100 µM.
On the same count and under the same terms, then `O=c1c2ccccc2[nH]n1Cc1ccc2ccccc2c1`, with 18 µM.
`Cn1c2ccccc2c(=O)n1Cc1ccccc1` had a pIC50 in assay [1] of less than 4.52. In addition, the ED50 in assay [4] was more than 100 mg/kg.
For `Cc1ccncc1Cn1[nH]c2ccccc2c1=O`, the pIC50 in assay [1] is 5.52. Further, the IC50 against Cyclooxygenase [2] was more than 30 µM. Also, the ED50 in assay [4] was 5 mg/kg.
The corresponding values for `O=c1c2ccccc2[nH]n1CCCCc1ccccc1` are 6.11, 26 µM and more than 100 mg/kg.
In the case of `Oc1n[nH]c2ccccc12`, the ED25 in the assay filed under Canis familiaris is 40 µM. This molecule had an IC50 on Cyclooxygenase [2] of 30 µM.
Turning to `O=c1c2ccccc2[nH]n1Cc1cccnc1`, the ED25 in the assay filed under Canis familiaris was determined as 7.5 µM. The same molecule had an IC50 on Cyclooxygenase [2] of more than 300 µM.
Take `O=c1c2ccccc2[nH]n1Cc1ccco1`: the half-maximal inhibitory concentration (IC50) against Cyclooxygenase [2] came out at 13 µM.
`c1ccc(COc2[nH]nc3ccccc23)cc1` had a pIC50 in assay [1] of less than 4.52.
In assay [1], `O=c1c2ccccc2[nH]n1Cc1cncc(Br)c1` gave a pIC50 of 6.00. In addition, the IC50 against Cyclooxygenase [2] worked out at 39 µM. Further, in assay [4], the ED50 amounted to 10 mg/kg.
`Cc1cncc(Cn2[nH]c3ccccc3c2=O)c1` showed a pIC50 in assay [1] of 5.74. This molecule also registered an IC50 against Cyclooxygenase [2] of 81 µM. Besides, the ED50 in assay [4] amounted to 15 mg/kg.
Regarding `NC1=NN(c2cccc(C(F)(F)F)c2)CC1` [BW-755C], the IC50 at Cyclooxygenase [2] came out at 5 µM.
For the molecule `CC(Cc1ccc(O)c(O)c1)C(C)Cc1ccc(O)c(O)c1` (stereo unspecified) [NORDIHYDROGUAIARETIC ACID], the IC50 against Cyclooxygenase [2] amounted to 30 µM.
For `O=C1CCN(c2ccccc2)N1` [PHENIDONE], the IC50 at Cyclooxygenase [2] came to 3 µM.
`O=c1c2ccccc2[nH]n1Cc1ccccc1` returned an IC50 on Cyclooxygenase [2] of 18 µM.
The same measure, in the same setting: then `O=c1c2ccccc2[nH]n1Cc1ccncc1`, with 280 µM.
Take `CCCCCNC(=O)c1cccc2[nH]n(C)c(=O)c12`: the ED25 in the assay listed under Canis familiaris was more than 250 µM.
